Experimental data published in the EternaBench riboswitch data.

Tested on: MS2 coat protein
Assay: apparent Kd, MS2 coat protein; higher = weaker binding; RNA-MaP array; FMN 200 µM where present
Outline: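 Designs on Illumina sequencing-chip clusters, transcribed by stalled E. coli RNA polymerase, were exposed to SNAP-549-labelled MS2 coat protein in doubling steps from 0.7 or 1.5 nM up to 3 µM, without and then with constant ligand. The buffer held 100 mM Tris-HCl pH 7.5, 80 mM KCl, 4 mM MgCl2, BSA, DTT, yeast tRNA and Tween-20. Apparent Kd values are medians of filtered per-cluster binding-curve fits to green signal normalised to red-channel RNA signal and control-cluster median Fmax.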

[1] = designed as: OFF switch for flavin mononucleotide, no ligand
[2] = ligand present: flavin mononucleotide, designed as: OFF switch for flavin mononucleotide
[3] = designed as: ON switch for flavin mononucleotide, no ligand
[4] = ligand present: flavin mononucleotide, designed as: ON switch for flavin mononucleotide

| Sequence | apparent Kd [1] [µM] | apparent Kd [2] [µM] | apparent Kd [3] [µM] | apparent Kd [4] [µM] |
| --- | --- | --- | --- | --- |
| AGGAGGAAUGUAGGAUAUAUAUAUAUAUAUAGGCAAAGCGUAUAUAUAUAUAUAGAAGGACAUGAGGAUCACCCAUGUUUCCCU | 0.00927 | 0.00899 | – | – |
| AGGCAGCUACAUGAGGAUCACCCAUGUCUGUUUGGAUCUUCCAGAAGGCACGUAAAAUCGGUGGGUGAGGAUAUGGUAGGUCCC | – | – | 0.0309 | 0.00991 |
| AGGCCGCUACGCCGGCUUCACGCACAGGAUAUGCAGUUACAUGAGGAUCACCCAUGUGGCCAUGUGCAGAAGGGUGGUUCGUGA | – | – | 0.0221 | 0.00544 |
| AGGCGAGUAGGAUAUGCGUAUUUACAGGAAAGCUGGAUGGUACAUGAGGAUCACCCAUGUAGAAGGGCUCUGAA | 0.0212 | 0.0194 | – | – |
| AGGCUCACAGGAUAUCUCCACGGUAACAUGAGGAUCACCCAUGUCUCAUUUUCUCGUGCAAGAGAAGGGUGAGCGG | 0.435 | 0.455 | – | – |
| AGGGAACAUGAGGAUCACCCAUGUGAGGAUAUACAAAAGAAAAGAAAAGAAAGAAGAAGUAGAAGGUACAAGAA | 0.0282 | 0.0355 | – | – |
| AGGGUAGUAGGAUAUACAUGAGGAUCACCCAUGUUUCCAUUACGUGACUGGUCCUAGUGUAGAAGGGCUAGCAC | – | 0.0175 | – | – |
| AGGUAAACCACAGGAUAUGGCUAGUAUAACUAGCCAGAAGGGUGGUCGAAACCAUGUAAAUACAUGAGGAUCACCCAUGUGUCC | – | – | 0.4 | 0.131 |
| AGGUAACAUGAGGAUCACCCAUGUCAGGAUAUCAUGAAGAUUAGAUUAGAGGAGAGGUUGAGAAGGGACUAUAU | 0.0556 | 0.0495 | – | – |
| AGGUACAACGGAGGAUAUAAUAGUCUAUAGACGUUAGAAGGCCGGGCCUUCACAUGAGGAUCACCCAUGUCUCUGGAGGCGCCU | – | – | 0.0208 | 0.0169 |
| AGGUACAUGAGGAUCACCCAUGUAAGAGCCCUCAUGCGAUGUAGAAGGAUAAUGCGAGAAGAGCUAUAGGAUAUACAUGAGAAA | 0.156 | 0.139 | – | – |
| AGGUACGGUCGAUCAUAUCAAGGUAGAAGGCGACUGGGAAUGUGAGACAUGAGGAUCACCCAUGUCGAGGAUAUACCUGAAAGU | 0.0889 | 0.0501 | – | – |
| AGGUCAACCACAGGAUAUGGCUAGCAUAGCUAGCCAGAAGGGUGGUCGUUGCCAUGUAAAUACAUGAGGAUCACCCAUGUAUCC | – | – | 0.19 | 0.0495 |
| AGGUGACAUGAGGAUCACCCAUGUAAGGAUAUACGGUUAGUGGAGAGUUGGAGGAGAGGUAGAAGGUACGGAGC | 0.249 | 0.194 | – | – |
| AGUAAGAUGCAGAAGGUGUCAGCGAGAGCUGCGACAUGAGGAUCACCCAUGUACACGUGAGUGUACAAGGAUAUGCAUCUUACA | – | – | 1.09 | 0.431 |
| AGUACGUCAGGAUAUCUGAUGUCUAACUUCGGUUAGACAUCAGAGAAGGGACAUGAGGAUCACCCAUGUACAAA | 0.0418 | 0.0369 | – | – |
| AGUAUACAUGAGGAUCACCCAUGUCUGUAACGGACAGGAUAUGCGUUGCAUCACUGUAAUGCAGAAGGGUCCUGUA | – | – | 0.296 | 0.0452 |
| AGUAUGCGAGGAUAUACAUGAGGAUCACCCAUGUGAGAGAUAAAAGUGAGAAAGACAAGUAGAAGGCGCGUACA | 0.0619 | 0.451 | – | – |
| AGUAUGCGGCAGGAUAUCCAUCCGCGAAAAGGUGGAGAAGGGCUGACAUGAGGAUCACCCAUGUGCGUCUUGUA | 0.0297 | 0.031 | – | – |
| AGUCAUACAGGAUAUACAUGAGGAUCACCCAUGUAAAUCCUAAAAAGAAAAUCCUCAUGUAGAAGGGUAUGACA | 0.0136 | 0.00924 | – | – |
| AGUCAUACAGGAUAUACAUGAGGAUCACCCAUGUUUAUCCUAAAAUAAAGAUCCUCAUGUAGAAGGGUAUGACA | 0.0128 | 0.0126 | – | – |
| AGUCGGAGCAGAGGAUAUACAUGAGGAUCACCCAUGUAAAUGAAUGAAGCCAGGAAACUGGCAAUGUAGAAGGCUGCUCCGACA | 0.018 | 0.0528 | – | – |
| AGUCGGAGCAGAGGAUAUACAUGAGGAUCACCCAUGUAAUAAAGUGAAGCCUGGAAGCAGGCAAUGUAGAAGGCUGCUCCGACA | 0.0111 | 0.0818 | – | – |
| AGUCGGAGCAGAGGAUAUAUACAUGAGGAUCACCCAUGUGAAUGAAUAAGCUGGAAACAGCAUGUAUAGAAGGCUGCUCCGACA | 0.352 | 0.603 | – | – |
| AGUCGGAGCAGAGGAUAUUACAUGAGGAUCACCCAUGUGGAAAAACCAAGCUGGAAACAGCAAUGUAAGAAGGCUGCUCCGACA | 0.497 | 0.879 | – | – |
| AGUGCCAUGUAGAAGGCAGAUCUGAUUCAGAUCUGAGGAUAUACAUGAGGAUCACCCAUGUAAAUGCACUGCACGAGAGUGCAA | 0.012 | 0.0439 | – | – |
| AGUGCCAUGUAGAAGGGAGAUCUGAUUCAGAUCUCAGGAUAUACAUGAGGAUCACCCAUGUAAAUGCACUGCACGAGAGUGCAA | 0.0125 | 0.0309 | – | – |
| AGUGCGUAUGUGAGGAUAUGCUGGUCCUUGGAUCAGCAGAAGGCACAUGAGGAUCACCCAUGUGGUGUCGUACC | 0.209 | 0.0364 | – | – |

| Sequence | apparent Kd [1] [µM] | apparent Kd [2] [µM] | apparent Kd [3] [µM] | apparent Kd [4] [µM] |
| --- | --- | --- | --- | --- |
| AGUGUCAUCCAGAAGGCCUCAUUACAUGAGGAUCACCCAUGUAAUCGUGGGAGGAUAUGGAUGAUACAGCUACGUUUCGUAGCA | – | – | 0.00742 | 0.00465 |
| AGUGUCAUCGAGAAGGCCUCAACAUGAGGAUCACCCAUGUUGCAAAAUGGGAGGAUAUCGCGAAAACAGCUACGUUUCGUAGCA | – | – | 0.0408 | 0.00879 |
| AGUGUCAUCGAGAAGGCCUCAACAUGAGGAUCACCCAUGUUGCAAAAUGGGAGGAUAUCGCGCGUUAAAAAACGUUUCGUAGCA | – | – | 0.0383 | 0.0175 |
| AGUGUCAUCGAGAAGGCCUCGACAUGAGGAUCACCCAUGUUGUAACAUGGGAGGAUAUCGAUGAUACAGCUACGUUUCGUAGCA | – | – | 0.767 | 0.394 |
| AGUGUCAUCGAGAAGGCCUUGACAUGAGGAUCACCCAUGUUAUAACAUGGGAGGAUAUCGAUGAUACAGCUACGUUUCGUAGCA | – | – | 0.509 | 0.0467 |
| AGUGUCGGCACAGGAUAUGAGAUGCCGGCAGACAUGAGGAUCACCCAUGUAAGCGAACCAGGCAGUCAGAAGGGUGAUCGACAA | – | – | 0.0468 | 0.0244 |
| AGUGUGUGGCAGGAUAUGCGAUUUGUCGGUGAAGCAGAAGGGUCUACAUGAGGAUCACCCAUGUGUGCGGUUGA | 0.141 | 0.381 | – | – |
| AGUGUGUUAGGAUAUCGGAUAUGCUGGAGGAGGUGGAGUUACGAGAAGGAACAUGAGGAUCACCCAUGUAGGAC | 0.0258 | 0.0232 | – | – |
| AGUUAAUAUCGAGGAUAUAAGUCUAGGACAUGAGGAUCACCCAUGUAUGUCUUAGAAGGCGAUAUUAACAGCAUGUUACAUGCA | – | – | 0.0283 | 0.00689 |
| AGUUAAUAUCGAGGAUAUGUCUAAACACAUGAGGAUCACCCAUGUAUGUGUAUAGAAGGCGAUAUUAACAGCAUGUUACAUGCA | – | – | 0.0288 | 0.00858 |
| AGUUACAAACUCAACAUGAGGAUCACCCAUGUACUCUCUUGUAAGGAUAUACAUUCGUAUUGAAAGUAGAAGGUACUAAUUAUG | – | – | 0.0694 | 0.0698 |
| AGUUACAUGUAAGGAUAUACUAGCGAUAAGCUAGUAGAAGGUACUGUCUAUUGUAUCACUAUUAUACAUGAGGAUCACCCAUGU | – | – | 0.00756 | 0.00636 |
| AGUUAGAUAGCGAUAUGAUCGAGAGAUCAUGUCGCUAAAUUUAGAAGGACAUGAGGAUCACCCAUGUAGGAUAUGGGUAUAGAA | – | – | 0.367 | 0.128 |
| AGUUGGCGAGGAUAUACAUGAGGAUCACCCAUGUGAAAUAGAAUAGUGAGGAAGAAAAGUAGAAGGCGCUGACA | 0.0587 | 0.323 | – | – |
| AGUUGUUCAGGAUAUGGUGUGUUAUACAUGAGGAUCACCCAUGUGGGUCCUGGUUUGGCCUCAGAAGGGAAUGUUA | 0.476 | 0.449 | – | – |
| AGUUUGUGAGGAUAUCCAAUAUAUGACAUGAGGAUCACCCAUGUUUCCACUCGUACCUCCGGAGAAGGCACUGCGU | 0.0307 | 0.0269 | – | – |
| AUAAAACAUGAGGAUCACCCAUGUCAACAAAGUCGAGGAUAUGGGCAAAUAAAAUAAGAACCAGAAGGCGAAUAAC | – | – | 0.371 | 0.0347 |
| AUAAAACAUGAGGAUCACCCAUGUCAACAAAGUCGAGGAUAUGGGCAAAUAAAAUAAGAACCAGAAGGCGAAUUAU | – | – | 0.21 | 0.0386 |
| AUAAAUCAUGUAGGAUAUGCGUGGCGAAGCUAUGCAGAAGGACAUGAGGAUCACCCAUGUCUUUCCGUCUGCGUAUAGACGGAA | 0.0305 | 0.279 | – | – |
| AUAAGCUCGUCAGGAUAUGCGACACUGUGUCAGCAGUGUGGUAUGAUCACAUGAGGAUCACCCAUGUAGAAGGGACGAGCUUAU | 0.00634 | 0.0143 | – | – |
| AUAAGUGCAGGAUAUACGGGAAGCUAGCGAAAGCUAGCAAAACAUGAGGAUCACCCAUGUAGAAGGGCACAAUA | 0.0574 | 0.121 | – | – |
| AUAAUAAUAUAAGGAUAUACGUCACUGCGUCAGCAGUGUGGUAAGAUCACAUGAGGAUCACCCAUGUAGAAGGAUAAAUUAAAU | 0.0124 | 0.00922 | – | – |
| AUAAUCACAUGAGGAUCACCCAUGUACCGAGCUAAAGCUACAUAGGAUAUGACAAGUAUAGCUUGUCAGAAGGGUGAGUCUCGC | – | – | 0.0463 | 0.0671 |
| AUAAUGUGAGGAUAUCAGUCGACUAGCUGCGGCUAGUCGACUGAGAAGGCACAUGAGGAUCACCCAUGUAGAUC | 0.978 | 0.0477 | – | – |
| AUACAUGAGGAUCACCCAUGUUACUGGGUCUUUUUAGAACGUAGAAGGAUGAUAUUAUAAAUAUCAUAGGAUAUACUAUAUUGU | 0.052 | 0.0595 | – | – |
| AUACAUGAGGAUCACCCAUGUUACUGGGUCUUUUUAGAACGUAGAAGGAUGUUUUUAUACAUAACAUAGGAUAUACAAUAUUGU | 0.0518 | 0.0489 | – | – |
| AUACCACGAGGAUAUCGUCUAUAAUACAUGAGGAUCACCCAUGUUAUAUCUGUAAUGUUUCGAGAAGGCGUUUGUU | 0.0243 | 0.0171 | – | – |
